Assay outcomes (PubChem BioAssay)
M5 antag: CHRM5 antagonism in calcium assay | P08912 | CHO-hM5 cells, Fluo-8 calcium fluorescence, ACh EC80 | inhibition, % at 3 µM | actives 0.59% (n = 360,000) | AID 624040;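 active means inhibition above a per-plate cutoff, the mean of that plate's test compounds plus 3 SD, cut at about 27% in these data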
Target sequence (P08912 whole entry, looked up): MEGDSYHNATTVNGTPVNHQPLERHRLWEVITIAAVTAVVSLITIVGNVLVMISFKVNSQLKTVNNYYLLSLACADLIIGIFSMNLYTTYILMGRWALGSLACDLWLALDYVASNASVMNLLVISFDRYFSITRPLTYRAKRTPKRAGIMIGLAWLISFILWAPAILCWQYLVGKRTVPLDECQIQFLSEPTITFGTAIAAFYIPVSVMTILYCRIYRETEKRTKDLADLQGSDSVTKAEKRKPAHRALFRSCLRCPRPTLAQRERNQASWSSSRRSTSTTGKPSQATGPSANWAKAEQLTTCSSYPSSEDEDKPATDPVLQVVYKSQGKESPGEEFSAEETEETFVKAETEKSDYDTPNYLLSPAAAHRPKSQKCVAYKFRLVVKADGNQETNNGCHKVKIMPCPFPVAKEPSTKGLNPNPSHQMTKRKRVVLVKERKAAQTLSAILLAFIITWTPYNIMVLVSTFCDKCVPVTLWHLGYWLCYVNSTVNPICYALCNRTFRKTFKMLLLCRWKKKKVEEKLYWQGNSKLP
M1 ag: activates human CHRM1 receptor; activation, % at 3 µM; actives 0.33% (n = 360,000); CHO-K1 hM1, Fluo-8 calcium fluorescence, agonist mode; 0% DMSO, 100% acetylcholine EC100; P11229;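 active means activation above the run's mean compound activation plus 3 SD, cut at about 16% in these data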;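 further: peak over basal fluorescence ratio within a 140 s kinetic read after compound addition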
M5 ag: CHRM5 agonism in calcium assay; P08912; CHO-K1 hM5 cells, Fluo-8 calcium fluorescence; 0% DMSO wells, 100% maximal acetylcholine response; activation, % at 3 µM; actives 0.19% (n = 360,000);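 active means activation above the run's mean over test compounds plus 3 SD, cut at about 23% in these data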;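 further: signal is peak over basal fluorescence ratio across the kinetic read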
CHRM1 antagonist: human CHRM1 antagonism; inhibition, % at 3 µM; AID 588852; P11229; actives 1.3% (n = 360,000); CHO-K1 hM1, Fluo-8 calcium fluorescence, ACh EC80 antagonist;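 active means percent inhibition above its own plate's cutoff, namely the mean of that plate's compound wells plus 3 SD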;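 further: peak over basal fluorescence ratio during 140 s after agonist addition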
CHRM5 PAM: potentiates acetylcholine response at human M5 receptor | actives 0.3% (n = 360,000) | P08912 | CHO-K1 hM5, Fluo-8 calcium, ACh EC20 PAM; 0% = ACh EC20, 100% = ACh EC100 | activation, % at 3 µM | AID 624038;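 active means activation above the run cutoff, the mean activation of all test compounds plus 3 SD, cut at about 18% in these data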
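Assay system: CHO-K1 hM5 cells / Incubation: Fluo-8 loading 80 min at 37 °C plus 30 min room temperature / Technique: Fluo-8 calcium dye fluorescence, kinetic read / Repeats: single replicate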
M1 PAM: potentiates human M1 receptor response to acetylcholine. P11229. actives 0.088% (n = 360,000). activation, % at 3 µM. CHO-K1 hM1, Fluo-8 calcium fluorescence, ACh EC20; 0% = ACh EC20, 100% = maximal ACh; in the data active means activation above about 19%, passing the limit was not always enough
Of the large screens only hits and unclear results are named; the others gave an inactive call. This is a sample that favours compounds with a hit; in the whole collection about 2.2% have one here.

Cc1ccc2nc(C)c(CN3CCN(c4ccc([N+](=O)[O-])cc4Cl)CC3)n2c1	M5 antag 38, CHRM1 antagonist 37
COc1cc(/C(C)=N/NC(=O)c2ccc(CSc3nncn3C)cc2)cc(OC)c1OC	none
O=C(CCCNC(=O)c1ccc(Cl)cc1)Nc1ncccc1O	M1 PAM 26
CC(C)(C)c1ccc(COC(=O)Nc2ccc(F)cc2)cc1	none
COc1cc(C(=O)OCC(=O)Nc2sccc2C(N)=O)cc(OC)c1OC	none
O=C(c1cc(-c2cccs2)nn1-c1ccccc1)N1CCN(S(=O)(=O)c2ccccc2)CC1	CHRM1 antagonist 28
CCC(C)NC(=O)C1CCC(=O)N1CCc1ccccc1 (stereo unspecified)	none
CCOC(=O)C1=C(Cc2ccc(OC)cc2)C(=O)c2ccccc2C1=O	CHRM1 antagonist 36
Nc1ncnc2c1ncn2[C@@H]1O[C@H](COP(=O)(O)O)[C@@H](O)[C@H]1O	none
CC1CCCN(CCOc2cccc(Oc3ccccc3)c2)C1 (stereo unspecified)	none
Cc1ccc(C(=O)OCC(=O)N2CCCC2)cc1	CHRM1 antagonist 20.5
Fc1ccc(OCCCCCn2ccnc2)cc1	M1 ag 35.7
CC(C)C[C@H]1CN([C@@H](Cc2ccc(O)cc2)CN2CCC[C@H]2CN2C(=O)C(=O)NC[C@@H]2Cc2ccccc2)C(=O)C(=O)N1CC1CCCCCC1	none (no result: M1 ag, CHRM1 antagonist, M1 PAM)
CC(OC(=O)C(C)Oc1ccccc1)C(=O)Nc1ccc(S(=O)(=O)N2CCCCC2)cc1 (stereo unspecified)	none
O=[N+]([O-])c1ccc(CSc2nnc(-c3cccnc3)o2)cc1	CHRM5 PAM 22
N=c1sccn1CC(=O)Nc1cccc(S(N)(=O)=O)c1	CHRM1 antagonist 35
CCOC(=O)C1CCN(C(=O)c2[nH]c(C(F)(F)F)nc2-c2ccccc2)CC1	none
CC(C)(C)c1ccc(/C=N/OCC(=O)NCc2ccccc2)cc1	M1 ag 17.8
COc1cc2c(cc1OC)CN(C(=O)CCNS(=O)(=O)c1ccc(Br)cc1)CC2	none
CC(=O)C1CCC2C3CCC4=CC(=O)CCC4(C)C3C(O)CC12C (stereo unspecified)	none
CC1CCN(c2cc(N)c(Cl)cc2[N+](=O)[O-])CC1	none
C=C1c2ccccc2O[C@H](C(=O)OCC)[C@H]1OC	none
COc1ccccc1OCC(=O)Nc1ccc(S(=O)(=O)N2CCCC2)cc1	none
O=C(Cn1ncc2c([nH]c3ccccc32)c1=O)Nc1ccc(CN2CCCCC2)cc1	none
O=C(Nc1ccc(Cl)c(Cl)c1)O/N=C/c1ccncc1	M5 antag 32
COc1ccc(CNC(=O)CSc2nc3ccc(C)cc3[nH]2)cc1OC	none
CC(C)C(=O)N1CCN(c2ccc(NC(=O)COc3ccccc3[N+](=O)[O-])cc2)CC1	CHRM1 antagonist 37
NCCCCNCCCN	M1 ag 79, M5 ag 75
COc1ccc([N+](=O)[O-])cc1NC(=O)COC(=O)C12CC3CC(CC(O)(C3)C1)C2	none
COC(=O)c1ccc(NC(=S)NC2CCCCC2C)cc1 (stereo unspecified)	M5 antag 29
CCCCCCCCCCCCCCCC[n+]1cccc2ccccc21	M5 antag 64, CHRM1 antagonist 47
CC1CN(C(=O)COC(=O)/C=C/c2ccccc2)CC(C)O1 (stereo unspecified)	CHRM1 antagonist 28.8
Cn1c(=O)c2cc(NC(=O)CCc3ccccc3)ccc2n1Cc1cccc(C(F)(F)F)c1	none
